Laboratory results: ChEMBL document CHEMBL1125117, “Substituted 1,3-dihydro-2H-pyrrolo[2,3-b]pyridin-2-ones as potential antiinflammatory agents” (1990)

How the values were obtained:
Rattus norvegicus [1] = experiment: In vivo antiinflammatory activity against edema formation in the noninjected(secondary) paw of the rat (before edema stimulation) at dose 25 mg/kg; assay type: functional
Procedure, shortened: (§1)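 Adjuvant arthritis in rats, prophylactic regimen. Oral dosing began 1 h before challenge and continued for 21 consecutive days. Heat-killed M. tuberculosis in paraffin oil (6 mg/mL), 0.1 mL injected into the left hind paw, with methylcellulose-treated controls. Both hind paw volumes measured by plethysmograph on day 21. Reported as % change relative to control.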

Rattus norvegicus [2] = experiment: In vivo antiinflammatory activity against edema formation in the injected(primary) paw of the rat(before edema stimulation) at dose 25 mg/kg; assay type: functional; procedure, shortened: as §1
Rattus norvegicus [3] = experiment: In vivo effect on prostaglandin and leukotriene mediated production in rat pleural cavity was assessed by the inhibition of LTE4 in 5-lipoxygenase/ cyclooxygenase at dose 40 mg/kg
Rattus norvegicus [4] = experiment: In vivo effect on prostaglandin and leukotriene mediated production in rat pleural cavity was assessed by the inhibition of cell influx in 5-lipoxygenase/ cyclooxygenase at dose 40 mg/kg; assay type: functional
Procedure, shortened: (§2)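 Rat reversed passive Arthus pleurisy, oral dosing 1 h before challenge. BSA given iv (5 mg), then rabbit anti-BSA IgG intrapleurally 30 min later. At 4 h, exudate was collected into indomethacin/NDGA and its volume recorded. Neutrophils were counted by Coulter counter. TXB2 and LTE4 in ethanol-extracted supernatant were measured by RIA with tritiated recovery spikes. Reported as % inhibition versus control.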

Rattus norvegicus [5] = experiment: In vivo effect on prostaglandin and leukotriene mediated production in rat pleural cavity was assessed by the inhibition of fluid volume in 5-lipoxygenase/ cyclooxygenase at dose 40 mg/kg; assay type: functional; procedure, shortened: as §2
[6] = target: Cyclooxygenase (Homo sapiens) (UniProt P35354+P23219); experiment: In vitro inhibitory activity against Prostaglandin G/H synthase in human platelets; parameters: concentration or dose not given beside the values; conditions: concentration not given here
Procedure, shortened: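 Human platelets (2×10^5/mL) in HEPES buffer with 0.5 mM EGTA and 1.5 mM CaCl2, incubated 4 min with compound in DMSO vehicle. Then given [14C]arachidonic acid and A23187 ionophore for 5 min and stopped with methanol. HHT was measured by reverse-phase HPLC. Reported as % inhibition of HHT versus vehicle, at 15 μM.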

Rattus norvegicus [7] = experiment: In vivo inhibitory activity against cells in reverse passive Arthus reaction (RPAR) assay at dose 25 mg/kg in the pleural cavity of rats.; assay type: functional
Procedure, shortened: (§3)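 Male rats, five per group, dosed orally 1 h before iv BSA antigen (5 mg). Rabbit anti-BSA IgG (0.5 mg) given intrapleurally 30 min later. At 4 h, pleural exudate volume was measured and neutrophils counted (Coulter) after saline-EDTA lavage. Reported as % reduction in cells and fluid relative to control.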

Rattus norvegicus [8] = experiment: In vivo effect on prostaglandin and leukotriene mediated production in rat pleural cavity was assessed by the inhibition of TXB2 in 5-lipoxygenase/ cyclooxygenase at dose 40 mg/kg; assay type: functional; procedure, shortened: as §2
Rattus norvegicus [9] = experiment: In vivo inhibitory activity against fluid in reverse passive Arthus reaction (RPAR) assay at dose 25 mg/kg in the pleural cavity of rats.; assay type: functional; procedure, shortened: as §3
[10] = target: T1, Polyunsaturated fatty acid 5-lipoxygenase (Homo sapiens) (UniProt P09917); experiment: In vitro inhibitory activity against 5-lipoxygenase in human polymorphonuclear (PMN) cells; conditions: concentration not given here
T1 sequence (whole entry): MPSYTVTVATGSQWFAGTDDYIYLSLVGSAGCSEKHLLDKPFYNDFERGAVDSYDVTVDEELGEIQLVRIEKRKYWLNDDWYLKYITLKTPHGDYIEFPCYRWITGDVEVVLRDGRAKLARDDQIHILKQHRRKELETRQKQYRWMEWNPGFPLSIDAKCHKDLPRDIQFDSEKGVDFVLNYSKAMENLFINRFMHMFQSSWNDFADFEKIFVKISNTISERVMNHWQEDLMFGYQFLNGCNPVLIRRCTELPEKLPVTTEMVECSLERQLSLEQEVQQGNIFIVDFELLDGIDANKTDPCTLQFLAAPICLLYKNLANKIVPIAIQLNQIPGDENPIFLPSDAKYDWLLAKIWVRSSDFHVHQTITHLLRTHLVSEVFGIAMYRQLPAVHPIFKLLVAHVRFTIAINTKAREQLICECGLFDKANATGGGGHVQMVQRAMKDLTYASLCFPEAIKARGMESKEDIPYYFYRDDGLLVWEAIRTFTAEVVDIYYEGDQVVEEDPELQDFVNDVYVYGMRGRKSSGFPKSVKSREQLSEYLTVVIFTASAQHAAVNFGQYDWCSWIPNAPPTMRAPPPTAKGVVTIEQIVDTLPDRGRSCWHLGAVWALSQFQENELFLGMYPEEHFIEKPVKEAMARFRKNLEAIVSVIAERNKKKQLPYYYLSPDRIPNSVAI
Procedure, shortened: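 Human PMN neutrophils (2×10^7 cells/mL) in HEPES buffer with 1 mM CaCl2, preincubated 4 min with test compound in DMSO vehicle. Then stimulated with [14C]arachidonic acid plus calcium ionophore A23187 for 5 min and stopped with methanol. 5-HETE was quantitated by HPLC. Reported as % inhibition versus vehicle, tested at 15 μM.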

Rattus norvegicus [11] = experiment: In vivo effect on prostaglandin and leukotriene mediated production in rat pleural cavity was assessed by the inhibition of LTE4 in 5-lipoxygenase/ cyclooxygenase at dose 20 mg/kg
Rattus norvegicus [12] = experiment: In vivo effect on prostaglandin and leukotriene mediated production in rat pleural cavity was assessed by the inhibition of fluid volume in 5-lipoxygenase/ cyclooxygenase at dose 20 mg/kg; assay type: functional; procedure, shortened: as §2
Rattus norvegicus [13] = experiment: In vivo effect on prostaglandin and leukotriene mediated production in rat pleural cavity was assessed by the inhibition of cell influx in 5-lipoxygenase/ cyclooxygenase at dose 20 mg/kg; assay type: functional; procedure, shortened: as §2
Rattus norvegicus [14] = experiment: In vivo effect on prostaglandin and leukotriene mediated production in rat pleural cavity was assessed by the inhibition of TXB2 in 5-lipoxygenase/ cyclooxygenase at dose 20 mg/kg; assay type: functional; procedure, shortened: as §2

| Compound | inhibition in vivo at 25 mg/kg (Rattus norvegicus [1]) [%] | inhibition in vivo at 25 mg/kg (Rattus norvegicus [2]) [%] | LTE4 inhibition (Rattus norvegicus [3]) [%] | inhibition in vivo at 40 mg/kg (Rattus norvegicus [4]) [%] | inhibition in vivo at 40 mg/kg (Rattus norvegicus [5]) [%] | inhibition [6] [%] | ED50 (Rattus norvegicus [7]) [mg/kg] | inhibition in vivo at 40 mg/kg (Rattus norvegicus [8]) [%] | ED50 (Rattus norvegicus [9]) [mg/kg] | inhibition [10] [%] | LTE4 inhibition (Rattus norvegicus [11]) [%] | inhibition in vivo at 20 mg/kg (Rattus norvegicus [12]) [%] | inhibition in vivo at 20 mg/kg (Rattus norvegicus [13]) [%] | inhibition in vivo at 20 mg/kg (Rattus norvegicus [14]) [%] |
| --- | --- | --- | --- | --- | --- | --- | --- | --- | --- | --- | --- | --- | --- | --- |
| CC1(C)C(=O)N(c2ccccc2)c2ncccc21 | 24 | 0 | 54 | 70 | 60 | 0 | 21.9 | 54 | 35.1 | 0 | – | – | – | – |
| CC1(C)C(=O)N(c2ccc(F)cc2)c2ncccc21 | 48 | 0 | – | – | – | 0 | 4.5 | – | 29.5 | 2 | 36 | 43 | 70 | 53 |
